Experimental data collected from several papers.
Lines come from different studies, so protocols differ. ≈ marks a conversion by molar mass, not a printed value.
Effect on: microbial growth

| Compound | organism | technique | strain | time | setting | MIC |
| --- | --- | --- | --- | --- | --- | --- |
| C/C(=C\c1ccc(C#N)cc1)C(=O)Nc1ccc(C(=O)N[C@@H](CC(N)=O)C(=O)Nc2ccc(C(=O)Nc3ccc(C(=O)Nc4ccc(C(=O)O)cc4)c(O)c3OC(C)C)cc2)cc1 | Citrobacter freundii |  | DSM30039 |  |  | 0.06 µg/mL (≈ 0.0704 µM) |
| O=C(O)CCc1cccc(Oc2ccc(-c3noc(-c4ccc(O)cc4)n3)cc2)c1 | Enterococcus faecium | broth dilution |  | 24 h |  | > 32 µg/mL |
| O=C(O)c1cccc(-n2c(/C=C/c3ccc(F)cc3)nc3ccncc3c2=O)c1 | Enterococcus faecium | broth dilution | NCTC7171 |  |  | > 128 µg/mL |
| O=C(O)c1cn(C2CC2)c2cc(N3CCNCC3)c(F)cc2c1=O | Mycobacterium intracellulare | broth dilution | ATCC23068 |  |  | 0.63 µg/mL (≈ 1.9 µM) |
| O=[N+]([O-])c1ccc(-c2nc(-c3ccc(Oc4ccccc4)cc3)no2)cc1 | Enterococcus faecium | broth dilution |  | 24 h |  | > 32 µg/mL |
| O=C(O)c1cccc(-n2c(/C=C/c3ccc(C#CCO)cc3)nc3ccccc3c2=O)c1 | Enterococcus faecium | broth dilution | NCTC7171 |  |  | > 128 µg/mL |
| Nc1ccc(-c2nc(-c3ccc(Oc4ccccc4)cc3)no2)cc1 | Enterococcus faecium | broth dilution |  | 24 h |  | > 32 µg/mL |
| CO[C@@H](C(N)=O)[C@H](NC(=O)c1ccc(NC(=O)c2ccc(C#N)cc2)cc1)C(=O)Nc1ccc(C(=O)Nc2ccc(C(=O)Nc3ccc(C(=O)O)cc3)c(O)c2OC(C)C)cc1 | Citrobacter freundii |  | DSM30039 |  |  | ≤ 0.03 µg/mL |
| C[C@@H](O)[C@H]1C(=O)N2C(C(=O)O)=C(S[C@@H]3CN[C@H](C(=O)N(C)C)C3)[C@H](C)[C@H]12 | Citrobacter freundii | broth dilution |  |  | clinical isolate | > 64 µg/mL |
| O=C(O)COc1cccc(Oc2ccc(-c3noc(-c4ccc(O)cc4)n3)cc2)c1 | Enterococcus faecium | broth dilution |  | 24 h |  | > 32 µg/mL |
| CC(C)Oc1c(NC(=O)c2ccc(NC(=O)[C@H](CC(N)=O)NC(=O)c3ccc(NC(=O)c4ccc(C#N)cc4)cc3)cc2)ccc(C(=O)Nc2ccc(C(=O)O)cc2)c1O | Citrobacter freundii |  | DSM30039 |  |  | ≤ 0.03 µg/mL |
| O=C(O)c1cccc(-n2c(/C=C/c3ccc(F)c(F)c3)nc3ccccc3c2=O)c1 | Enterococcus faecium | broth dilution | NCTC7171 |  |  | > 128 µg/mL |
| C[N+](C)(C)CCCc1ccc(Oc2ccc(-c3noc(-c4ccc(O)cc4)n3)cc2)cc1.[I-] | Enterococcus faecium | broth dilution |  | 24 h |  | 16 µg/mL |
| O=C(O)c1cn(C2CC2)c2cc(N3CCNCC3)c(F)cc2c1=O | Citrobacter freundii |  | DSM30039 |  |  | ≤ 0.03 µg/mL |
| O=C(O)c1cccc(-n2c(/C=C/c3ccc(Cl)cc3)nc3ccncc3c2=O)c1 | Enterococcus faecium | broth dilution | NCTC7171 |  |  | > 128 µg/mL |
